Source: PubChem
E-selectin induc: E-selectin induction in HUVECs, primary screen, imaging, HUVEC, immunofluorescence imaging, single point; P16581; normalized: neutral wells 0, TNF-alpha wells 100; activation, % at 7.58 µM; 260,000 tested, 0.37% active;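 active = mean E-selectin-positive cell signal at least 10% of the positive control, reached in at least 60% of replicates, without over 20% cell loss; inconclusive = no rule given, readout overlaps actives, possibly toxicity-flagged; inactive = the rest, including those meeting only one limit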
Target sequence (P16581 whole entry, looked up): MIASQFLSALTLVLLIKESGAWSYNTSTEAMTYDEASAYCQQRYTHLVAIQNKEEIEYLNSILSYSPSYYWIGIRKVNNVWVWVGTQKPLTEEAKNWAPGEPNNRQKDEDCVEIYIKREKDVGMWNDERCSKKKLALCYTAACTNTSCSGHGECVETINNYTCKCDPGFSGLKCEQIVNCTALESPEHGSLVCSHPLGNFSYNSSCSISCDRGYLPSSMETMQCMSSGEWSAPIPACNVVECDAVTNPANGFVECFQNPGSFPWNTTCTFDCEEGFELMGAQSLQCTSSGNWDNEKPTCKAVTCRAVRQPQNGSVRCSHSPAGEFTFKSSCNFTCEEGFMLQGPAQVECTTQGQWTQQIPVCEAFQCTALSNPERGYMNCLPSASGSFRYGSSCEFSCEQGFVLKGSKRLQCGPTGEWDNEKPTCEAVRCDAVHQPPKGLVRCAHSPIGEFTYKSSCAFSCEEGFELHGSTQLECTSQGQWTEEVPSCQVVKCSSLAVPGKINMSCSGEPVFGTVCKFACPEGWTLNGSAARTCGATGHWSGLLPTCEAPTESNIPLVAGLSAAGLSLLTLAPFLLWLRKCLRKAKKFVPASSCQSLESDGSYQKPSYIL
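assay system = HUVEC, human umbilical vein endothelial cells | input = 3,000 HUVEC seeded per well | medium = EGM-2 growth medium on 0.1% gelatin-coated wells | dosing = one compound dose added by pin transfer | signal = immunofluorescence imaging | read-out basis = % PE-positive cells | control set = TNF-alpha, DMSO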
Cneo AK release: Cryptococcus neoformans cell lysis inducers, primary screen, AK release luminescence, single concentration. C. neoformans lysis, adenylate kinase release luminescence, 4 h; normalised: neutral wells 0, clomiphene wells 100. lysis activity, % at 15 µM. 360,000 tested, 0.2% active. AID 651654, 2012;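 active = mean lysis activity across replicates of at least 80%, whatever share of replicates individually reach that level; inactive = mean lysis activity below 80%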
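Assay system: log-phase C. neoformans yeast / Quantity: yeast cell density of 5 × 10^6 cells/mL / Medium: fresh YPD growth medium / Compound: single dose / Timing: static 4 h at 37 °C with compound, 1 h detection / Measured by: adenylate kinase release luminescence / Read-out: lysis from increased AK signal / Benchmarks: Clomiphene as positive lysis control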
DENV2 CPE rescue: inhibitors of DENV2 cytopathic effect, primary screen, cell-based, plate reader, single concentration; DENV2-infected cells, cytopathic effect rescue; CPE inhibition, % at 9.99 µM; 350,000 tested, 1.7% active; AID 651640, 2012; in the data active = CPE inhibition above about 20%, passing the limit was not always enough; inconclusive = no clear call, values can overlap the other calls; tested in BHK-21 cells
miR-122 sensor: miR-122 Renilla sensor signal increase in Huh7, primary screen, miR-122 inhibitor project, cell-based, single point, plate reader; Huh7 miR-122 Renilla luciferase sensor, 48 h; neutral wells = 0, positive control = 100; 340,000 tested, 0.3% active; activation (reporter increase), % at 12.5 µM;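 active = mean replicate activation score at least 90 and every replicate individually at or above 90; inconclusive = only one of the two criteria met; inactive = neither criterion met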;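 also: higher luciferase means less miR-122 activity so hits act as miR-122 inhibitors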
Ecoli rRNA inh: reduced GFP signal of wild-type E. coli, primary screen, bacterial rRNA inhibitor project, GFP/RFP fluorescence, OD600, single point; E. coli WT GFP vs humanized-ribosome RFP mutants, 24 h; hits give low values; DMSO median 0, no signal -100; GFP signal change (wild-type ribosome), % (test concentration not listed); 350,000 tested, 1.6% active;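 active = significant combined selectivity score with lowered wild-type GFP, culture density cut under 30%, mutant RFP and density less affected; inactive = any of these conditions unmet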
Large screens that a line does not name were inactive; ! = not confirmed by another sample; [ ] = remark or other dose. Most compounds without a hit are left out; they make up all but 3.1% or so of the library.

C[C@H](CO)N1C[C@H](C)[C@@H](CN(C)Cc2ccc(C(=O)O)cc2)OCCCC[C@H](C)Oc2ccc(NC(=O)Nc3ccc4c(c3)OCO4)cc2C1=O	none
Clc1ccc(SCc2cn3ccccc3n2)cc1	Ecoli rRNA inh -28 (no result: E-selectin induc, Cneo AK release)
CO[C@H]1CN(C)C(=O)c2ccc(NS(=O)(=O)c3cn(C)cn3)cc2OC[C@H](C)N(CCC(F)(F)F)C[C@H]1C	none (no result: miR-122 sensor)
COc1ccc(NS(=O)(=O)c2cc(NC(=O)c3cnccn3)ccc2N2CCCC2)cc1	miR-122 sensor 104
CC(=O)N[C@H]1CC[C@@H](CCNC(=O)C2CCCC2)O[C@@H]1CO	DENV2 CPE rescue 27
C[C@@H]1CN([C@H](C)CO)C(=O)c2cc(C#Cc3cccnc3)cnc2O[C@H]1CN(C)C	none
O=C(CN1C(=O)NC2(CCCC2)C1=O)N1CCN(S(=O)(=O)c2ccccc2F)CC1	none (no result: E-selectin induc)
CC(C)[C@@H]1C(=O)N[C@@H](c2ccccc2)CC=CC[C@H](C)Oc2ccccc2C(=O)N1C (mixture of isomers)	none (no result: E-selectin induc, Cneo AK release, DENV2 CPE rescue, miR-122 sensor)
CC(C)NC(=O)N(C)C[C@H]1Oc2c(NC(=O)C3CCCCC3)cccc2C(=O)N([C@H](C)CO)C[C@H]1C	Cneo AK release 114
C[C@@H]1CN([C@@H](C)CO)C(=O)c2cc(C3=CCCC3)cnc2O[C@H]1CN(C)Cc1cccc(F)c1	none
COc1ccc(C(=O)On2c(-c3ccc(Br)cc3)nc3ccccc3c2=O)cc1	none
COCC(=O)N1CC2(C1)CN(C(=O)NC1CCCC1)[C@@H](CO)c1c2c2ccc(OC)cc2n1C	DENV2 CPE rescue inconclusive (no result: Cneo AK release, miR-122 sensor)
CCn1cc(C(=O)NC(C)CCc2ccccc2)c(=O)c2cc(S(=O)(=O)N(C)C)ccc21 (centres undefined)	DENV2 CPE rescue 51
O=C(NCC[C@H]1CC[C@H](NC(=O)c2cccnc2)[C@H](CO)O1)Nc1ccc(Cl)cc1	none (no result: miR-122 sensor)
COc1ccc(S(=O)(=O)N[C@@H]2CC[C@@H](CC(=O)NCCc3ccncc3)O[C@H]2CO)cc1	none (no result: miR-122 sensor)
Cc1noc(C)c1NC(=O)N1C[C@@H](O)COC[C@@H]2O[C@@H](CC(=O)N[C@@H]3CCN(Cc4ccccc4)C3)CC[C@H]21	none (no result: E-selectin induc, Cneo AK release, DENV2 CPE rescue, miR-122 sensor)
COCC(=O)N(C)C[C@@H]1Oc2ncc(C#CC(C)(C)O)cc2C(=O)N([C@@H](C)CO)C[C@@H]1C	DENV2 CPE rescue 24
C[C@H](CO)N1C[C@H](C)[C@@H](CN(C)S(=O)(=O)c2cn(C)cn2)Oc2ccc(NC(=O)Nc3cccc4ccccc34)cc2CC1=O	DENV2 CPE rescue 86
CCc1ccc(C(C)NC(=S)NCc2ccc(F)cc2)cc1 (centres undefined)	Cneo AK release 115.0
C[C@H]1O[C@@H](n2cc(F)c(=O)[nH]c2=O)[C@H](O)[C@@H]1O	none
C[C@@H]1CN([C@@H](C)CO)C(=O)Cc2cc(NS(=O)(=O)c3ccc(Cl)cc3)ccc2O[C@@H]1CN(C)C(=O)Nc1ccccc1	none
COc1ccc(-c2c[n+](CC(=O)c3cccs3)c3n2CCC3)cc1	none (no result: E-selectin induc, Cneo AK release, miR-122 sensor)
O=C(NCc1ccc(F)cc1)[C@@H]1[C@@H](CO)[C@@H]2Cn3c(cccc3=O)[C@H]1N2C(=O)Cc1ccccn1	none (no result: miR-122 sensor)
CCCN1C[C@H](C)[C@@H](OC)CN(C)C(=O)c2cc(NC(=O)c3cccc(F)c3)ccc2OC[C@@H]1C	Cneo AK release 117
COc1ccc([C@H]2CC=CC[C@H](C)Oc3ccccc3C(=O)N(C)[C@H](C)C(=O)N2)c(OC)c1 (mixture of isomers)	none (no result: E-selectin induc, Cneo AK release, DENV2 CPE rescue, miR-122 sensor)
C[C@@H]1CN([C@H](C)CO)C(=O)c2cc(NC(=O)Nc3cccc4ccccc34)ccc2O[C@@H](C)CCCCO[C@H]1CN(C)Cc1ccc(Cl)c(Cl)c1	none (no result: Cneo AK release, miR-122 sensor)
CN1C(=O)c2cc(NC(=O)Nc3ccccc3)ccc2OC[C@H]2O[C@H](CC(=O)O)CC[C@H]21	none (no result: miR-122 sensor)
O=C(C[C@H]1CC[C@H]2[C@@H](COC[C@H](O)CN2Cc2ccc(Cl)cc2)O1)Nc1nccs1	none
CCOC(=O)N1CCN(S(=O)(=O)c2ccc(C(=O)Nc3sc4c(c3C(=O)OC)CCN(C)C4)cc2)CC1	Ecoli rRNA inh -15
CCCCn1c(N)c(N(CCOC)C(=O)c2cc(-c3ccco3)nc3ccccc23)c(=O)[nH]c1=O	none
CO[C@H]1CN(C)C(=O)c2ccc(NC(=O)C3CC3)cc2OC[C@@H](C)N(C(=O)C2CCCCC2)C[C@@H]1C	none
CO[C@H]1CN(C)C(=O)c2cc(NC(=O)C3CC3)ccc2OC[C@H](C)N(C(=O)CN2CCOCC2)C[C@H]1C	none (no result: miR-122 sensor, Ecoli rRNA inh)
Cc1cc(C(=O)Nc2cccc3c2O[C@@H](CN(C)CC2CCCCC2)[C@@H](C)CN([C@H](C)CO)C3=O)n(C)n1	miR-122 sensor 97[16.7 µM]
ClC(CCN1CCN(Cc2ccccc2)CC1)c1ccccc1 (centres undefined)	E-selectin induc inconclusive, DENV2 CPE rescue 30.7 (no result: Cneo AK release, miR-122 sensor)
O=C(NNC(=O)C12CC3CC(CC(C3)C1)C2)c1ccccn1	Ecoli rRNA inh -43.3
C[C@@H]1COC(=O)[C@H](Cc2ccc(F)cc2)C/C=C\C[C@@H](CC(=O)N[C@H](CO)Cc2ccccc2)C(=O)N1	DENV2 CPE rescue 41 (no result: miR-122 sensor)
C[C@H]1CN([C@@H](C)CO)C(=O)c2cc(NS(=O)(=O)c3cn(C)cn3)ccc2O[C@H]1CN(C)S(=O)(=O)c1cn(C)cn1	none (no result: Cneo AK release, DENV2 CPE rescue)
Cc1ccc(NS(=O)(=O)c2csc(C(N)=O)c2)cc1C	miR-122 sensor 99 (no result: E-selectin induc)
C[C@@H]1CN([C@@H](C)CO)C(=O)c2c(c3ccccc3n2C)-c2ccccc2CO[C@@H]1CN(C)Cc1ccc(Oc2ccccc2)cc1	none (no result: Cneo AK release, miR-122 sensor)
Cc1[nH]n(C2=NCCS2)c(=O)c1N=Nc1cccc(C(F)(F)F)c1	Ecoli rRNA inh -25 (no result: E-selectin induc, Cneo AK release, miR-122 sensor)
C[C@@H]1CN([C@@H](C)CO)C(=O)c2cc(NC(=O)c3ccccc3)ccc2O[C@@H](C)CCCCO[C@@H]1CN(C)S(=O)(=O)c1cccs1	DENV2 CPE rescue 45
COc1ccc(S(=O)(=O)Nc2ccc3c(c2)C(=O)N([C@@H](C)CO)C[C@H](C)[C@@H](CN(C)C(=O)Nc2cccc4ccccc24)OCCCC[C@@H](C)O3)cc1	DENV2 CPE rescue 26 (no result: Cneo AK release, miR-122 sensor)
CC(C)NC(=O)Nc1ccc2c(c1)C(=O)N([C@@H](C)CO)C[C@@H](C)[C@@H](CN(C)C(=O)c1ccncc1)OCCCC[C@H](C)O2	none
Nc1nc(N)c(C=Nc2ccc(Br)cc2)c(Nc2ccc(Br)cc2)n1	Ecoli rRNA inh -25 (no result: E-selectin induc, miR-122 sensor)
Cc1ccc(S(=O)(=O)N(C)C[C@@H]2OCCCC[C@H](C)Oc3ccc(NC(=O)NC(C)C)cc3C(=O)N([C@H](C)CO)C[C@H]2C)cc1	none
Cc1ccc(CSc2nnc([C@@H]3CCCN3C(=O)OC(C)(C)C)o2)cc1	Ecoli rRNA inh -16 (no result: Cneo AK release, miR-122 sensor)
Cc1noc(C)c1NC(=O)N(C)C[C@H]1Oc2ccc(NS(=O)(=O)c3cccs3)cc2C(=O)N([C@H](C)CO)C[C@@H]1C	E-selectin induc 255!
C[C@@H]1CN([C@H](C)CO)C(=O)c2cc(C3=CCCC3)cnc2O[C@H]1CN(C)C(=O)Cc1ccncc1	none
CCCCN(C(=O)CSc1nnc(-c2ccccc2)o1)c1c(N)n(CCC)c(=O)[nH]c1=O	DENV2 CPE rescue 79 (no result: E-selectin induc, miR-122 sensor)
COc1ccc2cc(CN(Cc3cccnc3)Cc3nnnn3Cc3ccccc3)c(=O)[nH]c2c1	Ecoli rRNA inh -27.8 (no result: E-selectin induc, Cneo AK release, DENV2 CPE rescue, miR-122 sensor)
